From ChEMBL document CHEMBL4251693, “Indolylmaleimide Derivative IM-17 Shows Cardioprotective Effects in Ischemia-Reperfusion Injury” (ACS Med Chem Lett, 2018)
Active and inactive are the calls of the source. The calls are words filed in the database; no cut-off is given here. Peptide text beside a SMILES is read from it. * marks the point of attachment. Cbz = O=C(OCc1ccccc1)*

Legend:
Heart [1] = experiment: Cardioprotective activity against Langendorff isolated Sprague-Dawley rat heart ischemia-reperfusion injury model assessed as improvement in LVDP at 3 uM administered for 10 mins as infusion followed by 30 mins of global ischemia and 60 mins of reperfusion; format: functional, tissue-based
How it was run: (§1)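 Isolated rat hearts perfused in Langendorff mode with Krebs-Henseleit buffer. Compound (HCl salt) added to the perfusate for 10 min before no-flow global ischemia of 30 min, then 60 min reperfusion with flow restored. Left ventricular developed pressure recovery taken as heart function; creatine kinase released from myocardium taken as membrane integrity marker.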

Heart [2] = experiment: Cardioprotective activity against Langendorff isolated Sprague-Dawley rat heart ischemia-reperfusion injury model assessed as suppression of creatine kinase release at 3 uM administered for 10 mins as infusion followed by 30 mins of global ischemia and 60 mins of reperfusion; format: functional, tissue-based; how it was run: as §1
Rattus norvegicus [3] = experiment: Toxicity in Sprague-Dawley rat ischemia reperfusion-induced arrhythmia model assessed as mortality at 3 mg/kg, iv administered 1 min before reperfusion (reference value: 75%); format: organism-based; details: in vivo
Rattus norvegicus [4] = experiment: Toxicity in Sprague-Dawley rat ischemia reperfusion-induced arrhythmia model assessed as mortality at 3 mg/kg, iv administered 5 mins before ischemia (reference value: 60%); format: organism-based; details: in vivo
Rattus norvegicus [5] = experiment: Cardioprotective activity against Sprague-Dawley rat ischemia reperfusion-induced arrhythmia model assessed as ventricular fibrillation time at 3 mg/kg, iv administered 5 mins before ischemia (reference value: 95.3 +/- 13 sec); format: functional
Rattus norvegicus [6] = experiment: Cardioprotective activity against Sprague-Dawley rat ischemia reperfusion-induced arrhythmia model assessed as ventricular fibrillation time at 1 mg/kg, iv administered 5 mins before ischemia (reference value: 95.3 +/- 13 sec); format: functional
Rattus norvegicus [7] = experiment: Cardioprotective activity against Sprague-Dawley rat ischemia reperfusion-induced arrhythmia model assessed as ventricular fibrillation time at 3 mg/kg, iv administered 1 min before reperfusion (reference value: 96.3 +/- 24.1 sec); format: functional
Rattus norvegicus [8] = experiment: Toxicity in Sprague-Dawley rat ischemia reperfusion-induced arrhythmia model assessed as mortality at 1 mg/kg, iv administered 5 mins before ischemia (reference value: 60%); format: organism-based; details: in vivo
HL-60 [9] = experiment: Cytoprotective activity against H2O2-induced necrosis in human HL60 cells incubated for 1 hr followed by H2O2 stimulation by LDH release assay; format: functional, cell-based; details: HL-60, 1 h
How it was run: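 Necrosis of HL-60 cells induced by H2O2 and quantified as lactate dehydrogenase release from the cytosol; IC50 derived.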

H9c2 [10] = experiment: Cytoprotective activity against TBHP-induced necrosis in rat H9c2 cells incubated for 4 hrs by LDH release assay; format: functional, cell-based; details: H9c2, 4 h
How it was run: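 Rat cardiomyoblast H9c2 cells treated with TBHP (300 μM) with or without test compound; necrotic cell death quantified by LDH release assay.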

[11] = Stability in rat liver S9 fraction at 5 uM after 30 mins by HPLC method; format: ADME, subcellular; details: s9, 0.5 h
H9c2 [12] = experiment: Cytotoxicity against rat H9c2 cells at 30 uM; format: cell-based; details: h9c2, 30 µM
HL-60 [13] = experiment: Cytoprotective activity against Fas ligand-induced apoptosis in human HL60 cells assessed as increase in cell viability at 100 uM incubated for 1 hr followed by Fas ligand stimulation measured after 18 hrs by Alamar blue assay; format: functional, cell-based
How it was run: (§2)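 HL-60 cells given a death inducer with or without test agent (10 μM) or Z-VAD (100 μM). Inducers were actinomycin D 1 μM for 6 h, camptothecin 1 μM for 6 h, etoposide 100 μM for 4 h, FasL 100 ng/mL for 18 h, H2O2 100 μM for 3 h, and TBHP 30 μM for 3 h. Viability read by AlamarBlue.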

HL-60 [14] = experiment: Cytoprotective activity against actinomycin D-induced apoptosis in human HL60 cells assessed as increase in cell viability at 100 uM incubated for 1 hr followed by actinomycin D stimulation measured after 6 hrs by Alamar blue assay; format: functional, cell-based; how it was run: as §2
Jurkat [15] = experiment: Cytoprotective activity against FasL-induced apoptosis in human Jurkat cells assessed as increase in cell viability at 100 uM incubated for 1 hr followed by FasL stimulation measured after 18 hrs by phase contrast microscopy; format: functional, cell-based
How it was run: (§3)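 Jurkat cells exposed to FasL (100 ng/mL, 18 h) with or without test agent (10 μM) or Z-VAD (100 μM). Viability measured by AlamarBlue and morphology by phase-contrast imaging.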

Jurkat [16] = experiment: Cytoprotective activity against FasL-induced apoptosis in human Jurkat cells assessed as increase in cell viability at 100 uM incubated for 1 hr followed by FasL stimulation measured after 18 hrs by Alamar blue assay; format: functional, cell-based; how it was run: as §3
HL-60 [17] = experiment: Cytoprotective activity against camptothecin-induced apoptosis in human HL60 cells assessed as increase in cell viability at 100 uM incubated for 1 hr followed by camptothecin stimulation measured after 6 hrs by Alamar blue assay; format: functional, cell-based; how it was run: as §2
HL-60 [18] = experiment: Cytoprotective activity against H2O2-induced apoptosis in human HL60 cells assessed as increase in cell viability at 100 uM incubated for 1 hr followed by H2O2 stimulation measured after 4 hrs by Alamar blue assay; format: functional, cell-based
How it was run: (§4)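 HL-60 cells exposed to low-level H2O2 (30 μM, 4 h) with or without test agent (10 μM) or Z-VAD (100 μM). Viability read by AlamarBlue; morphology by phase-contrast imaging.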

HL-60 [19] = experiment: Cytoprotective activity against H2O2-induced necrosis in human HL60 cells assessed as increase in cell viability at 100 uM incubated for 1 hr followed by H2O2 stimulation measured after 3 hrs by Alamar blue assay; format: functional, cell-based; how it was run: as §2
HL-60 [20] = experiment: Cytoprotective activity against TBHP-induced necrosis in human HL60 cells assessed as increase in cell viability at 100 uM incubated for 1 hr followed by TBHP stimulation measured after 3 hrs by Alamar blue assay; format: functional, cell-based
HL-60 [21] = experiment: Cytoprotective activity against H2O2-induced apoptosis in human HL60 cells assessed as increase in cell viability at 100 uM incubated for 1 hr followed by H2O2 stimulation measured after 4 hrs by phase contrast microscopy; format: functional, cell-based; how it was run: as §4
HL-60 [22] = experiment: Cytoprotective activity against etoposide-induced apoptosis in human HL60 cells assessed as increase in cell viability at 100 uM incubated for 1 hr followed by etoposide stimulation measured after 4 hrs by Alamar blue assay; format: functional, cell-based; how it was run: as §2
Jurkat [23] = experiment: Cytoprotective activity against FasL-induced necroptosis in human Jurkat cells assessed as increase in cell viability at 30 uM incubated for 1 hr followed by FasL stimulation measured after 20 hrs by phase contrast microscopy; format: functional, cell-based
How it was run: (§5)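 Jurkat necroptosis induced with FasL (100 ng/mL, 20 h) together with Z-VAD (100 μM) or cycloheximide (5 μM). Test agents were run at 10 μM alongside a necroptosis inhibitor at 30 μM. Viability read by AlamarBlue; morphology examined by phase-contrast imaging.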

Jurkat [24] = experiment: Cytoprotective activity against CHX-induced necroptosis in human Jurkat cells assessed as increase in cell viability at 30 uM incubated for 1 hr followed by CHX stimulation by Alamar blue assay; format: functional, cell-based; how it was run: as §5
Jurkat [25] = experiment: Cytoprotective activity against Z-VAD-induced necroptosis in human Jurkat cells assessed as increase in cell viability at 30 uM incubated for 1 hr followed by Z-VAD stimulation by Alamar blue assay; format: functional, cell-based; how it was run: as §5
Jurkat [26] = experiment: Cytoprotective activity against CHX-induced necroptosis in human Jurkat cells assessed as increase in cell viability at 30 uM incubated for 1 hr followed by CHX stimulation by phase contrast microscopy; format: functional, cell-based; how it was run: as §5
Jurkat [27] = experiment: Cytoprotective activity against Z-VAD-induced necroptosis in human Jurkat cells assessed as increase in cell viability at 30 uM incubated for 1 hr followed by Z-VAD stimulation by phase contrast microscopy; format: functional, cell-based; how it was run: as §5
Jurkat [28] = experiment: Cytoprotective activity against FasL-induced necroptosis in human Jurkat cells assessed as increase in cell viability at 30 uM incubated for 1 hr followed by FasL stimulation measured after 20 hrs by Alamar blue assay; format: functional, cell-based; how it was run: as §5
HL-60 [29] = experiment: Cytoprotective activity against H2O2-induced necrosis in human HL60 cells assessed as increase in cell viability at 1 to 10 uM incubated for 1 hr followed by H2O2 stimulation measured after 3 hrs by Alamar blue assay; format: functional, cell-based
How it was run: (§6)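 HL-60 cells treated with H2O2 (100 μM, 3 h) with or without various cell death inhibitors (cyclophilin D, PARP-1, necroptosis, autophagy). Viability read by AlamarBlue.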

HL-60 [30] = experiment: Cytoprotective activity against H2O2-induced necrosis in human HL60 cells assessed as increase in cell viability at 1 to 5 mM incubated for 1 hr followed by H2O2 stimulation measured after 3 hrs by Alamar blue assay; format: functional, cell-based; how it was run: as §6
HL-60 [31] = experiment: Cytoprotective activity against H2O2-induced necrosis in human HL60 cells assessed as increase in cell viability at 10 to 100 uM incubated for 1 hr followed by H2O2 stimulation measured after 3 hrs by Alamar blue assay; format: functional, cell-based; how it was run: as §6
Heart [32] = experiment: Cardioprotective activity against Langendorff isolated Sprague-Dawley rat heart ischemia-reperfusion injury model assessed as suppression of creatine kinase release at 0.3 uM administered for 10 mins as infusion followed by 30 mins of global ischemia and 60 mins of reperfusion; format: functional, tissue-based; how it was run: as §1
Heart [33] = experiment: Cardioprotective activity against Langendorff isolated Sprague-Dawley rat heart ischemia-reperfusion injury model assessed as improvement in LVDP at 0.3 uM administered for 10 mins as infusion followed by 30 mins of global ischemia and 60 mins of reperfusion; format: functional, tissue-based; how it was run: as §1

CN1C(=O)C(NCCN)=C(c2cn(C)c3ccccc23)C1=O [listing 1 of 2 here]
Activity (Heart [1]): Active | Activity (Heart [2]): Active

CN1C(=O)C(NCCN)=C(c2cn(C)c3ccccc23)C1=O.Cl
mortality (Rattus norvegicus [3]): 20% | mortality (Rattus norvegicus [4]): 0% | Time (Rattus norvegicus [5]): 0 s | Time (Rattus norvegicus [6]): 38.2 s | Time (Rattus norvegicus [7]): 57 s | mortality (Rattus norvegicus [8]): 20%

CCCCCCNC1=C(c2cn(C)c3ccccc23)C(=O)N(C)C1=O
IC50 (HL-60 [9]): 380 nM

CN1C(=O)C(NCCO)=C(c2cn(C)c3ccccc23)C1=O
IC50 (HL-60 [9]): 1300 nM

CN1C(=O)C(NCCCCN)=C(c2cn(C)c3ccccc23)C1=O
IC50 (HL-60 [9]): 1300 nM

CN1C(=O)C(NCCN)=C(c2cn(C)c3ccccc23)C1=O [listing 2 of 2 here]
IC50 (H9c2 [10]): 4.9 µM | Stability [11]: Stable | IC50 (HL-60 [9]): 1000 nM | Activity (H9c2 [12]): Non-Toxic

COC(=O)C[C@H](NC(=O)[C@H](C)NC(=O)[C@@H](NC(=O)OCc1ccccc1)C(C)C)C(=O)O (Cbz-Val-Ala-Asp(OMe)-OH)
Activity (HL-60 [13]): Active | Activity (HL-60 [14]): Active | Activity (Jurkat [15]): Active | Activity (Jurkat [16]): Active | Activity (HL-60 [17]): Active | Activity (HL-60 [18]): Active | Activity (HL-60 [19]): inactive | Activity (HL-60 [20]): inactive | Activity (HL-60 [21]): Active | Activity (HL-60 [22]): Active

CCCCNC1=C(c2cn(C)c3ccccc23)C(=O)N(C)C1=O
IC50 (HL-60 [9]): 420 nM

CN1C(=O)C(NCCCN)=C(c2cn(C)c3ccccc23)C1=O
IC50 (HL-60 [9]): 1300 nM

CN1C(=O)C(NCCCCO)=C(c2cn(C)c3ccccc23)C1=O
IC50 (HL-60 [9]): 1100 nM

CN1C(=O)C(Cc2c[nH]c3ccccc23)NC1=S (configuration not stated)
Activity (Jurkat [23]): Active | Activity (Jurkat [24]): Active | Activity (Jurkat [25]): Active | Activity (Jurkat [26]): Active | Activity (Jurkat [27]): Active | Activity (Jurkat [28]): Active | Activity (HL-60 [29]): inactive

Cn1cnc(N)c2ncnc1-2
Activity (HL-60 [30]): inactive

CNC1=C(c2cn(C)c3ccccc23)C(=O)N(C)C1=O
IC50 (HL-60 [9]): 910 nM

O=C1NCCc2c(OCCCCN3CCCCC3)cccc21
Activity (HL-60 [31]): inactive

CCCNC1=C(c2cn(C)c3ccccc23)C(=O)N(C)C1=O
IC50 (H9c2 [10]): 4.4 µM | Activity (Heart [32]): Active | Stability [11]: Unstable | IC50 (HL-60 [9]): 440 nM | Activity (H9c2 [12]): Non-Toxic | Activity (Heart [33]): Active

CN1C(=O)C(c2c[nH]c3ccccc23)=C(c2cn(CCCN)c3ccccc23)C1=O
IC50 (H9c2 [10]): 3 µM | Activity (H9c2 [12]): Toxic

CN1C(=O)C(NCCCO)=C(c2cn(C)c3ccccc23)C1=O
IC50 (HL-60 [9]): 1900 nM
